# In article PMC8680456 (Advanced therapeutics, 2021):
# Key:
# [1] = Cleavage of niche-responsive LXR PAs; assay type: physicochemical; settings: 1 mM PA, 37 °C
# Method in brief: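 Linker-bearing PAs at 1 mM in PBS. ROS-linked: 250 μM H2O2 + 50 μM CuSO4. NDEC-linked: 10 mM TCEP. SPDP-linked: 10 mM TCEP or 10 mM DTT. PBS-only controls. Incubated at 37 °C, 5% CO2; sampled at 24 h, 4 and 7 days; stored −20 °C. LC-MS: C18 UPLC column at 40 °C, electrospray 4.7 kV, capillary 350 °C, 150–2000 m/z, 120,000 resolution.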
# [2] = test system: cholesterol-laden macrophages; assay: PA colocalization with cholesterol; assay type: cell-based; settings: 32 μM LXR or PA epitope equivalents, 24 hours
# [3] = test system: ABCA1; assay: ABCA1 and CD68 immunofluorescence in aortic roots; assay type: in vivo; settings: LDLR KO mice, eight weeks of twice weekly injections, versus PBS control, n≥6
# Method in brief: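 LDLR KO male and female mice, obtained at 4 weeks, fed high-fat diet 14 weeks, then given tail-vein injections twice weekly for 8 weeks under isoflurane; PBS controls. Perfused with PBS and 2% paraformaldehyde; aortic roots sectioned. Blocked in TBST (0.1% Triton) with 10% horse serum 1 h RT; anti-CD68 (1:500) and anti-ABCA1 (1:1000) overnight 4 °C. Fluorescence pixel intensity quantified; two-factor ANOVA, Dunnett's vs PBS, n≥6.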
# [4] = test system: RIP3; assay: Liver toxicity by RIP3 expression; settings: mouse, in vivo
compound,measurement,setting,value
C16-VVAAEE-PEG4-NDEC-K(LXR) [NDEC-LXR PA],PA cleavage by day 4,"[1]; 10 mM TCEP in PBS, day 4, LC-MS",complete cleavage
"O=C(O)Cc1cccc(OCCCN(Cc2cccc(C(F)(F)F)c2Cl)CC(c2ccccc2)c2ccccc2)c1 [LXR, GW3965]",confocal microscopy observation of cholesterol-laden macrophages,[2],appeared to be undergoing cell death
same,ABCA1 expression relative to number of CD68+ macrophages,[3],significant increase in ABCA1 expression
same,liver toxicity by RIP3 expression,[4],Liver toxicity was observed
C16-VVAAEE-PEG4-K-PPPPP-K(Mtt) [ROS-LXR PA],PA cleavage after 1 week,"[1]; 250 μM H2O2 + 50 μM CuSO4 in PBS, 1 week, LC-MS",completely cleaved
